Laboratory results: paper PMC4687753 (Journal of the American Chemical Society, 2015)
Entries after “also recorded” stand apart in the source; their conditions may differ. *1 amine or outer side, *2 acyl side, *3 side chain or, on linkers, in order; H or OH if unused. Where a SMILES comes first, the peptide text is derived from it. Bridges are numbered along the chain shown (N, C = ends). Roman numbers before positions name the chains, in order. [ ]: non-standard residue; d: D form. X2 = O=C(O)CCC(=O)N1C[C@H](N[*:2])[C@@H](C(=O)[*:1])C1; X1 = O=C([C@H]1CCC[C@@H]1N[*:1])[*:2]; S5 = C=CCCC[C@](C)(N)C(=O)O

Assays:
Bcl-xL = Bcl-xL (Homo sapiens, UniProt Q07817); assay: SPR solution competition assay; assay type: binding
Mcl-1 = Mcl-1 (Homo sapiens, UniProt Q07820); assay: SPR solution competition assay; assay type: binding
Bcl-2 = Bcl-2 (Homo sapiens, UniProt P10415); assay: SPR solution competition assay; assay type: binding
[1] = tested on: bax−/−/bak−/− mouse embryonic fibroblasts (MEFs); assay: Cytochrome c release assay, permeabilized cells; assay type: cell-based; conditions: digitonin-permeabilized bax−/−/bak−/− MEFs, 10 μM peptide, 1 hour, western blot
[2] = tested on: wild-type mouse embryonic fibroblasts (MEFs); assay: Cytochrome c release assay, permeabilized cells; assay type: cell-based; conditions: digitonin-permeabilized wt MEFs, 10 μM peptide, 1 hour, western blot
[3] = tested on: unpermeabilized U937 cells; assay: Cytochrome c release assay, unpermeabilized cells; assay type: cell-based; conditions: unpermeabilized U937, 10 μM peptide, 3 hours at 37°C, western blot
MDA-MB-468 = assay: Cell killing assay; assay type: cell-based; conditions: MDA-MB-468 (mammary), 10 μM, 24 hours, CellTiter-Glo, two independent experiments
proteinase K = proteinase K (Parengyodontium album, UniProt P06873); assay: Protease susceptibility assay; conditions: same conditions as t1/2
LIM-2405 = assay: Cell killing assay; assay type: cell-based; conditions: LIM-2405 (colon), 10 μM, 24 hours, CellTiter-Glo, two independent experiments
Summary of the method: (§1)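 Human tumour lines grown in RPMI with 10% FBS. Seeded at 1.5×10³ cells/well, then washed with serum-free medium after 24 h. Exposed to 10 μM test compound or DMSO in serum-free medium for 2 h, then FBS added to 10% final, for 24 h total exposure. Viability read as CellTiter-Glo luminescence (intracellular ATP) relative to DMSO; mean ± SD of two independent experiments.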

MEFs = assay: Cell killing assay; assay type: cell-based, mouse; conditions: 10 μM, 24 hours, CellTiter-Glo, two independent experiments
Summary of the method: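 Mouse embryonic fibroblasts kept in DME KELSO medium with 10% FBS, 250 μM L-asparagine and 50 μM 2-mercaptoethanol. Given 10 μM test compound or DMSO for 24 h. Viability measured by CellTiter-Glo luminescence (intracellular ATP) relative to DMSO; mean ± SD of two independent experiments.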

MDA-MB-231 = assay: Cell killing assay; assay type: cell-based; conditions: MDA-MB-231 (mammary), 10 μM, 24 hours, CellTiter-Glo, two independent experiments
SW480 = assay: Cell killing assay; assay type: cell-based; conditions: SW480 (colon), 10 μM, 24 hours, CellTiter-Glo, two independent experiments
Summary of the method: as §1

A549 = assay: Cell killing assay; assay type: cell-based; conditions: A549 (lung), 10 μM, 24 hours, CellTiter-Glo, two independent experiments
Summary of the method: as §1

U937 lymphoma cells = conditions: CellTiter-Glo; for effect of caspase inhibitor Q-VD-OPh on loss of U937 viability: 50 μM Q-VD-OPh, 2 hours; for cell viability relative to DMSO control: U937, 10 μM, 24 hours, two independent experiments; for U937 cell viability after 2 hours of treatment: titration, 2 hours serum-free, absence of caspase inhibitor

Chain of proteinase K (P06873 106-384, species assumed): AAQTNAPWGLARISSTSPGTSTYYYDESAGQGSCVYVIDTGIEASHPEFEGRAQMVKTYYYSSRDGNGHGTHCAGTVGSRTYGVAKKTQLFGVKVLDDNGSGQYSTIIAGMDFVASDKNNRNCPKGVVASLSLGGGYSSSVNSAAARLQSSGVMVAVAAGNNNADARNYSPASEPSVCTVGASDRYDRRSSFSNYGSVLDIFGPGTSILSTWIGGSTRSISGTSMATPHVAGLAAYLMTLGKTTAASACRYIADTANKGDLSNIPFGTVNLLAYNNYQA
Chain of Mcl-1 (Q07820 171-327 limits assumed): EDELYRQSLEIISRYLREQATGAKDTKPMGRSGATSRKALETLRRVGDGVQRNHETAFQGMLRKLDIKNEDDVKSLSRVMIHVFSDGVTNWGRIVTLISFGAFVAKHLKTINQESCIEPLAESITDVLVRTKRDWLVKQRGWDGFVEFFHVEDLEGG
Chain of Bcl-2 (P10415 1-217 limits assumed): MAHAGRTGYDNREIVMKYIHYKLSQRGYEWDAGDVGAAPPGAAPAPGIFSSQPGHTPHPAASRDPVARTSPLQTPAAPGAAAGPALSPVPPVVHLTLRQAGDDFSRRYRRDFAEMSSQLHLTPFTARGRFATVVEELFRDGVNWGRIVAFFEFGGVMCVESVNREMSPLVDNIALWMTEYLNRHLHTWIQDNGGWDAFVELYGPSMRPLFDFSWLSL
Chain of Bcl-xL (Q07817 1-209 limits assumed, species assumed): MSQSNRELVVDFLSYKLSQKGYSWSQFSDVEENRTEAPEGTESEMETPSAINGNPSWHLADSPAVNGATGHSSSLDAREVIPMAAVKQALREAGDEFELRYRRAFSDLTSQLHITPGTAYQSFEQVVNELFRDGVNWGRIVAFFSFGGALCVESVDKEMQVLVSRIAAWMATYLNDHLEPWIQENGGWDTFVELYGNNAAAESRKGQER

Row | SMILES | IC50 (Bcl-xL) [nM] | IC50 (Mcl-1) [nM] | IC50 (Bcl-2) [nM] | cytochrome c release from pellet fraction to soluble cytosolic fraction [1] | cytochrome c release from pellet fraction to soluble cytosolic fraction [2] | location of cytochrome c after treatment of intact cells [3] | cell viability relative to DMSO control (MDA-MB-468) | increase in half-life relative to α-Bim (proteinase K) | cell viability relative to DMSO control (LIM-2405) | cell viability relative to DMSO control (MEFs) | cell viability relative to DMSO control (MDA-MB-231) | cell viability relative to DMSO control (SW480) | cell viability relative to DMSO control (A549) | effect of caspase inhibitor Q-VD-OPh on loss of U937 viability (U937 lymphoma cells) | cell viability relative to DMSO control (U937 lymphoma cells) | U937 cell viability after 2 hours of treatment (U937 lymphoma cells) | increase in half-life relative to the stapled peptide α-1 (proteinase K) [fold]
1 | C=CCCC[C@](C)(NC(=O)[C@H](CC(=O)O)NC(=O)CNC(=O)[C@@H](NC(=O)[C@](C)(CCCC=C)NC(=O)[C@H](CCCNC(=N)N)NC(=O)[C@H](CC(C)C)NC(=O)[C@H](CCC(=O)O)NC(=O)[C@H](CCC(N)=O)NC(=O)[C@H](C)NC(=O)[C@@H](NC(=O)[C@H](Cc1c[nH]c2ccccc12)NC(=O)[C@@H](NC(C)=O)[C@@H](C)CC)[C@@H](C)CC)[C@@H](C)CC)C(=O)N[C@@H](Cc1ccccc1)C(=O)N[C@@H](CC(N)=O)C(=O)N[C@@H](C)C(=O)N[C@@H](Cc1ccc(O)cc1)C(=O)N[C@@H](Cc1ccc(O)cc1)C(=O)N[C@@H](C)C(=O)N[C@@H](CCCNC(=N)N)C(=O)N[C@@H](CCCNC(=N)N)C(N)=O [α-1-LIN] | 80 | 4 | 189 | – | – | – | – | – | – | – | – | – | – | – | – | – | –
2 | CC[C@H](C)[C@H](NC(C)=O)C(=O)N[C@H]1CCC[C@@H]1C(=O)N[C@H](C(=O)N[C@@H](C)C(=O)N[C@@H](CCC(N)=O)C(=O)N[C@H]1CN(C(=O)CCC(=O)O)C[C@@H]1C(=O)N[C@@H](CC(C)C)C(=O)N[C@@H](CCCNC(=N)N)C(=O)N[C@H]1CCC[C@@H]1C(=O)N[C@H](C(=O)NCC(=O)N[C@@H](CC(=O)O)C(=O)N[C@H]1CCC[C@@H]1C(=O)N[C@@H](Cc1ccccc1)C(=O)N[C@@H](CC(N)=O)C(=O)N[C@H]1CCC[C@@H]1C(=O)N[C@@H](Cc1ccc(O)cc1)C(=O)N[C@@H](Cc1ccc(O)cc1)C(=O)N[C@@H](C)C(=O)N[C@@H](CCCNC(=N)N)C(=O)N[C@@H](CCCNC(=N)N)C(N)=O)[C@@H](C)CC)[C@@H](C)CC [α/β-2] (I: LR[X1]IGD[X1]FN[X1]YYARR-NH2 / II: Ac-I[X1]IAQ; linker I:N-II:C via X2) | – | – | – | but not in bax^−/−/bak^−/− MEFs | Slightly less cytochrome c release; also recorded: able to induce cytochrome c release | cytochrome c exclusively in the pellet | – | – | – | – | – | – | – | – | – | – | –
3 | CC[C@H](C)[C@H](NC(C)=O)C(=O)N[C@@H](Cc1c[nH]c2ccccc12)C(=O)N[C@H](C(=O)N[C@@H](C)C(=O)N[C@@H](CCC(N)=O)C(=O)N[C@@H](CCC(=O)O)C(=O)N[C@@H](CC(C)C)C(=O)N[C@@H](CCCNC(=N)N)C(=O)N[C@@]1(C)CCC/C=C\CCC[C@@](C)(C(=O)N[C@@H](Cc2ccccc2)C(=O)N[C@@H](CC(N)=O)C(=O)N[C@@H](C)C(=O)N[C@@H](Cc2ccc(O)cc2)C(=O)N[C@@H](Cc2ccc(O)cc2)C(=O)N[C@@H](C)C(=O)N[C@@H](CCCNC(=N)N)C(=O)N[C@@H](CCCNC(=N)N)C(N)=O)NC(=O)[C@H](CC(=O)O)NC(=O)CNC(=O)[C@H]([C@@H](C)CC)NC1=O)[C@@H](C)CC [α-1, reference compound] | – | – | – | – | – | – | no significant cell death | ~ 6 fold | no significant cell death | essentially no effect | no significant cell death | no significant cell death | no significant cell death | attenuated by Q-VD-OPh | efficiently killing U937 lymphoma cells | significant reduction in cell viability | –
4 | CC[C@H](C)[C@H](NC(C)=O)C(=O)N[C@H]1CCC[C@@H]1C(=O)N[C@H](C(=O)N[C@@H](C)C(=O)N[C@@H](CCC(N)=O)C(=O)N[C@H]1CN(C(=O)CCC(=O)O)C[C@@H]1C(=O)N[C@@H](CC(C)C)C(=O)N[C@@H](CCCNC(=N)N)C(=O)N[C@@]1(C)CCC/C=C\CCC[C@@](C)(C(=O)N[C@@H](Cc2ccccc2)C(=O)N[C@@H](CC(N)=O)C(=O)N[C@H]2CCC[C@@H]2C(=O)N[C@@H](Cc2ccc(O)cc2)C(=O)N[C@@H](Cc2ccc(O)cc2)C(=O)N[C@@H](C)C(=O)N[C@@H](CCCNC(=N)N)C(=O)N[C@@H](CCCNC(=N)N)C(N)=O)NC(=O)[C@H](CC(=O)O)NC(=O)CNC(=O)[C@H]([C@@H](C)CC)NC1=O)[C@@H](C)CC [α/β-1] (I: LR[S5]IGD[S5]FN[X1]YYARR-NH2 / II: Ac-I[X1]IAQ; staple (Z) I:3-I:7; linker I:N-II:C via X2) | – | – | – | but not in bax^−/−/bak^−/− MEFs | able to induce cytochrome c release | most of the cytochrome c was present in the soluble fraction | no significant cell death | > 500 fold | no significant cell death | essentially no effect | no significant cell death | no significant cell death | no significant cell death | attenuated by Q-VD-OPh | potently impacted U937 lymphoma cell viability | significant reduction in cell viability | > 90
